Test results taken from ChEMBL document CHEMBL1146234, “Synthesis and biological evaluation of N-pyrazolyl-N'-alkyl/benzyl/phenylureas: a new class of potent inhibitors of interleukin 8-induced neutrophil chemotaxis” (J Med Chem, 2007).
The source made the active and inactive calls. No cut-off for these calls is given here.

What was measured:
[1] = molecular target: T1, C-C chemokine receptor type 1 (Homo sapiens) (UniProt P32246); test: Binding affinity to CCR1
T1 sequence (whole entry): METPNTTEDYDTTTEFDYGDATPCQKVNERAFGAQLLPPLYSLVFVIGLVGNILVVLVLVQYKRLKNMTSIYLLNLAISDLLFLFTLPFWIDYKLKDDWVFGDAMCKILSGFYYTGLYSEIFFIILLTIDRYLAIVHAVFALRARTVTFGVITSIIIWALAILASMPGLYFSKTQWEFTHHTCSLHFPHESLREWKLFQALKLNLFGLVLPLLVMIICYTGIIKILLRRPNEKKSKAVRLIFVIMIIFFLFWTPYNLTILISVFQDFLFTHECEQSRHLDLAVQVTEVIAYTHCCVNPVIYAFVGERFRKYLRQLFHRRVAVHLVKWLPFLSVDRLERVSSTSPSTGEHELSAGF

[2] = molecular target: C-C chemokine receptor type 2 (Homo sapiens) (UniProt P41597); test: Binding affinity to CCR2
C-C chemokine receptor type 2 (Homo sapiens), sequence (P41597 whole entry, looked up): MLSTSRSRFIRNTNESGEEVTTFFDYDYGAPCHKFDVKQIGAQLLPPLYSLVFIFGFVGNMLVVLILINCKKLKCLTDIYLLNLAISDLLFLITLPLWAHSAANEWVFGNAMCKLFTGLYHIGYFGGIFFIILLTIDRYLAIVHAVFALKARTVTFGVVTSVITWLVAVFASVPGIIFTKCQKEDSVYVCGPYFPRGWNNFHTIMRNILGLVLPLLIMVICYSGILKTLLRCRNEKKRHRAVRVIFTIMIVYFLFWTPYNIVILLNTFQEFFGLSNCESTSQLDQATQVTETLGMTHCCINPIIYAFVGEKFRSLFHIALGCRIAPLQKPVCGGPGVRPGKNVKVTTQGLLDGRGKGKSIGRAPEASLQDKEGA

[3] = molecular target: Mitogen-activated protein kinase 1 (Homo sapiens) (UniProt P28482); test: Binding affinity to ERK2
Mitogen-activated protein kinase 1 (Homo sapiens), sequence (P28482 whole entry): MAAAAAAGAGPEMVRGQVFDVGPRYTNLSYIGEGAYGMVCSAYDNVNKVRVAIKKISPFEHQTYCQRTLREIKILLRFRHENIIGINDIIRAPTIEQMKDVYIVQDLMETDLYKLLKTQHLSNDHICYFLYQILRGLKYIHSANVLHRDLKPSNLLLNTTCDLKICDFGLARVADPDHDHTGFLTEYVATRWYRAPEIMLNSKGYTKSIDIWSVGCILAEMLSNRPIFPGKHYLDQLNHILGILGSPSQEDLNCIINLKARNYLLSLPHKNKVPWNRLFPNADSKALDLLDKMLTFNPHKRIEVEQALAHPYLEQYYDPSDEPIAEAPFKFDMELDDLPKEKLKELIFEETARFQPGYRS

[4] = molecular target: RAC-alpha serine/threonine-protein kinase (Homo sapiens) (UniProt P31749); test: Binding affinity to Akt1
RAC-alpha serine/threonine-protein kinase (Homo sapiens), sequence (P31749 whole entry): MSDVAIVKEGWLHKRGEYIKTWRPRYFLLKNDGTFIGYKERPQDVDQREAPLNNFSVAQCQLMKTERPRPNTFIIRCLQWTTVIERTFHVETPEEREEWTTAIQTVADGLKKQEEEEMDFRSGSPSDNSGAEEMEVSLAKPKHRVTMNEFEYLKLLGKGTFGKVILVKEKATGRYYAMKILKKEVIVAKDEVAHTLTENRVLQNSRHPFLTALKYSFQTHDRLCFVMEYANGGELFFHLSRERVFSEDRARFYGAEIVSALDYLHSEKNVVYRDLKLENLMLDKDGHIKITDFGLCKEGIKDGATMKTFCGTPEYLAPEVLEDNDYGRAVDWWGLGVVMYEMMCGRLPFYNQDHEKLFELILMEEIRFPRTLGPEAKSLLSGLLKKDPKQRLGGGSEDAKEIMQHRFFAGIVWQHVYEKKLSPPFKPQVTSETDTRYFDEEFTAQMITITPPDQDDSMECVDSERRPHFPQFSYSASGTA

Neutrophil [5] = test: Reduction of IL8-stimulated F-actin polymerization in human neutrophils; assay type: functional; design: scale not given: the % may be the effect or the level left
Summary of the method: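 Donor neutrophils were incubated ± compound, washed three times, then stimulated 30 min with medium or 100 nM IL8. Cytospins were stained with Alexa Fluor 488-phalloidin and examined by fluorescence microscopy. Mean fluorescence density came from linear per-cell measurement across ≥5 random fields per slide, in duplicate, ≥3 experiments. Values were given as area percentage, mean ± SD.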

[6] = molecular target: Tyrosine-protein kinase Fgr (Homo sapiens) (UniProt P09769); test: Binding affinity to Fgr
Tyrosine-protein kinase Fgr (Homo sapiens), sequence (P09769 2-529 limits assumed): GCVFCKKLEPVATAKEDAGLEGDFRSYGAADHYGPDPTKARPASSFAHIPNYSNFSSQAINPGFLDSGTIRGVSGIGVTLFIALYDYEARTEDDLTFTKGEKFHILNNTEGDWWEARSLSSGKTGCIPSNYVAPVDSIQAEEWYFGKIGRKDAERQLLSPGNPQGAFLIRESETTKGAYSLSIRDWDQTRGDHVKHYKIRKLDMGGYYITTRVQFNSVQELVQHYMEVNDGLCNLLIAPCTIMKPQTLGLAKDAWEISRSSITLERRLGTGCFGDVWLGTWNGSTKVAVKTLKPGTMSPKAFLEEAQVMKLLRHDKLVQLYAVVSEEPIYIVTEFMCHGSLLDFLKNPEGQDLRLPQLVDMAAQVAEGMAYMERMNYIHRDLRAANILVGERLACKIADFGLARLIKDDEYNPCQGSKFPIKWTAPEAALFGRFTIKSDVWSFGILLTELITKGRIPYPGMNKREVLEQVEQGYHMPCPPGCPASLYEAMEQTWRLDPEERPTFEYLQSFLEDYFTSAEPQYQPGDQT

Neutrophil [7] = test: Cytotoxicity against human neutrophils assessed as viable cells after 2 hrs; assay type: functional; design: concentration or dose not given beside the values
Summary of the method: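 Human neutrophils (2 × 10⁶/mL) from healthy donors were incubated 2 h at 37 °C under CO₂ in HBSS:PBS (3:1) with 1 mg/mL BSA, with compounds. Membrane integrity was read by fluorescein diacetate/ethidium bromide staining for 10 min at room temperature, under UV dark-field microscopy. Green cells were scored viable; red nuclei were scored necrotic.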

[8] = molecular target: T2, Mitogen-activated protein kinase 13 (Homo sapiens) (UniProt O15264); test: Binding affinity p38delta
T2 sequence (whole entry): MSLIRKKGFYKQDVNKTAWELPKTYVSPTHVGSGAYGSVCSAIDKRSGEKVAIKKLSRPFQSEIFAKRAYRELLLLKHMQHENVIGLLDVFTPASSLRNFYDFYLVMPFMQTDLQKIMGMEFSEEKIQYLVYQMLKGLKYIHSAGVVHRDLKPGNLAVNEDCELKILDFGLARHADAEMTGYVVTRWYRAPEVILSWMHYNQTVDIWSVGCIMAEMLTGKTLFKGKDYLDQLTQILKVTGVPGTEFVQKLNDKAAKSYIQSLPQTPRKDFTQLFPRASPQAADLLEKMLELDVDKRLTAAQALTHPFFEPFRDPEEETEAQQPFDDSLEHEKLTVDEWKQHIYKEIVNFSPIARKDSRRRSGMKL

Neutrophil [9] = test: Inhibition of fMLP-induced neutrophil chemotaxis after 45 mins by Boyden chamber assay; assay type: functional, cell-based; conditions: Homo sapiens
Summary of the method: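 Leading-front Boyden assay with donor neutrophils. Cells were preincubated 15 min at room temperature ± compound. Then 4 × 10⁵ cells were placed above a 3 µm cellulose ester filter, with IL8 or fMLP below. After 45 min at 37 °C, filters were hematoxylin-stained and the leading-front distance was read at ×400, 5 fields per filter, in duplicate. Net migration = stimulated minus spontaneous. IC₅₀ came from nonlinear regression, ≥3 experiments.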

[10] = molecular target: Mitogen-activated protein kinase 14 (Homo sapiens) (UniProt Q16539); test: Binding affinity to p38alpha
Mitogen-activated protein kinase 14 (Homo sapiens), sequence (Q16539 whole entry): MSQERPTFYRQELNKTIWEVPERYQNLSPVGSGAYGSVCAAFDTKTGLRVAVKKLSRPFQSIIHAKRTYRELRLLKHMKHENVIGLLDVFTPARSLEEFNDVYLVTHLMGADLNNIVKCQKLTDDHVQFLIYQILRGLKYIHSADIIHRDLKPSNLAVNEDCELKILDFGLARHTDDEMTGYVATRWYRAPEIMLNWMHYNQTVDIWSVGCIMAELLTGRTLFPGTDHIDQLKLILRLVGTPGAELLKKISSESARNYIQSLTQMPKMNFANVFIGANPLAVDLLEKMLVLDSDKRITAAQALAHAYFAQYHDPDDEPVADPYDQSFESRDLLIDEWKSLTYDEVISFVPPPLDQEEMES

[11] = molecular target: Mitogen-activated protein kinase 3 (Homo sapiens) (UniProt P27361); test: Binding affinity to ERK1
Mitogen-activated protein kinase 3 (Homo sapiens), sequence (P27361 whole entry): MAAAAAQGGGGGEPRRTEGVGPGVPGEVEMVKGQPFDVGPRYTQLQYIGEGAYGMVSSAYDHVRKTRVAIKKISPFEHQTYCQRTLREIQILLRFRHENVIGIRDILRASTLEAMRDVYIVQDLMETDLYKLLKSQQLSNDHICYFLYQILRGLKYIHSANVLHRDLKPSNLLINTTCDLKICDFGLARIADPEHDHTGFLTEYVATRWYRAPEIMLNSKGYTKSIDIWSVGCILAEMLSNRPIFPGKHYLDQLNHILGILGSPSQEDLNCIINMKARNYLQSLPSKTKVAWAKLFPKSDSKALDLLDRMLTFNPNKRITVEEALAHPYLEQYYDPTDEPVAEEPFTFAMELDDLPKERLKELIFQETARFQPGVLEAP

[12] = molecular target: T3, Mitogen-activated protein kinase 12 (Homo sapiens) (UniProt P53778); test: Binding affinity to p38-gamma
T3 sequence (whole entry): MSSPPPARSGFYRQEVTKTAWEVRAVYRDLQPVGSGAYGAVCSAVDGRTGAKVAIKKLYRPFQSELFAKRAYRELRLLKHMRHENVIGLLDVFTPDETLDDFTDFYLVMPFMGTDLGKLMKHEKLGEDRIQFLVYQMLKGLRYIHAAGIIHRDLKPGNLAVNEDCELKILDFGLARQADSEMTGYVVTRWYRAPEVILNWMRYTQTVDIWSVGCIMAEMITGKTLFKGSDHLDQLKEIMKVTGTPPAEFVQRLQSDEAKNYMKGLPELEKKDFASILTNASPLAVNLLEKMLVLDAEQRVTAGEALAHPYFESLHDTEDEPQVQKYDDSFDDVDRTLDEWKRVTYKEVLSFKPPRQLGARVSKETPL

[13] = molecular target: Mitogen-activated protein kinase 9 (Homo sapiens) (UniProt P45984); test: Binding affinity to JNK2
Mitogen-activated protein kinase 9 (Homo sapiens), sequence (P45984 whole entry, looked up): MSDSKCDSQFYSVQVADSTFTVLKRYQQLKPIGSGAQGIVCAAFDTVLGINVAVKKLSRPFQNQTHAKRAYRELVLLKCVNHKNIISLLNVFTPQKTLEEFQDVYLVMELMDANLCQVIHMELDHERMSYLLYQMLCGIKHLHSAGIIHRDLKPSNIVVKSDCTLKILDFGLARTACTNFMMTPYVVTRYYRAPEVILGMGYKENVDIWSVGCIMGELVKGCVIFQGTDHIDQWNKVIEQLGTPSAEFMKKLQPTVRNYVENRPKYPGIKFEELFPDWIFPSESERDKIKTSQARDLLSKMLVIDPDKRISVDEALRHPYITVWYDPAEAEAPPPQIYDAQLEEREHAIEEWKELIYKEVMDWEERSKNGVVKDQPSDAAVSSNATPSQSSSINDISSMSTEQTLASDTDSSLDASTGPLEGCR

[14] = molecular target: T4, C-C chemokine receptor type 3 (Homo sapiens) (UniProt P51677); test: Binding affinity to CCR3
T4 sequence (whole entry): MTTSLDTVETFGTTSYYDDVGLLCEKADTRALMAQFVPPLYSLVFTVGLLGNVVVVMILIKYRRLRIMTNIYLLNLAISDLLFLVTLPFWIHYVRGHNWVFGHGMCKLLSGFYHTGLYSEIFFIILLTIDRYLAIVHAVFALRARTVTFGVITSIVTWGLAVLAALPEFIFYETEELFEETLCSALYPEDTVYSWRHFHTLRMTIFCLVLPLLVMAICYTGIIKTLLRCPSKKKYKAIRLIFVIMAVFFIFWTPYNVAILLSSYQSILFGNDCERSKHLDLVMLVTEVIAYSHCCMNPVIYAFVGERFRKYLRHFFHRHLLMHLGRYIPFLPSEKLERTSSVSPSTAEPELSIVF

[15] = molecular target: Mitogen-activated protein kinase 8 (Homo sapiens) (UniProt P45983); test: Binding affinity to JNK1
Mitogen-activated protein kinase 8 (Homo sapiens), sequence (P45983 whole entry): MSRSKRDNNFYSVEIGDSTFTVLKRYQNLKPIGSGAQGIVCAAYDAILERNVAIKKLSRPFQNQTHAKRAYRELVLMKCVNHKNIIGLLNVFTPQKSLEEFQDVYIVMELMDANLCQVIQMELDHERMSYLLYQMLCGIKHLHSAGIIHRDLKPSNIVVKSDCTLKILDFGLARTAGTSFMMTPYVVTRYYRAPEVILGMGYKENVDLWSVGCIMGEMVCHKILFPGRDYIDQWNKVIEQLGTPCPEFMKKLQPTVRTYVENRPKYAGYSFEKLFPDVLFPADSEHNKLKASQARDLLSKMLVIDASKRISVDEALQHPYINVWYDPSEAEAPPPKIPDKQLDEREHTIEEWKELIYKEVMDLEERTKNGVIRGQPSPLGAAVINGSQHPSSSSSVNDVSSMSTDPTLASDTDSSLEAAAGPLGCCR

[16] = molecular target: Mitogen-activated protein kinase 11 (Homo sapiens) (UniProt Q15759); test: Binding affinity to p38beta2
Mitogen-activated protein kinase 11 (Homo sapiens), sequence (Q15759 whole entry): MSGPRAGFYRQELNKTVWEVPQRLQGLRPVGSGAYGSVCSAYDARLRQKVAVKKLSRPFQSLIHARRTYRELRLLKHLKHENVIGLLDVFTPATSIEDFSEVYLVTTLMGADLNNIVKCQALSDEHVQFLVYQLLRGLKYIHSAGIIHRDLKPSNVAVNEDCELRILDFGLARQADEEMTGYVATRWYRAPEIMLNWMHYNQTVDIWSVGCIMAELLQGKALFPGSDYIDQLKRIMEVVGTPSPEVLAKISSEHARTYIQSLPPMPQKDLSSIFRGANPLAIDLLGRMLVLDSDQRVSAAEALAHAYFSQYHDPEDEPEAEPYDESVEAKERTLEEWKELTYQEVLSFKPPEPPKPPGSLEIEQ

[17] = molecular target: Tyrosine-protein kinase HCK (Homo sapiens) (UniProt P08631); test: Binding affinity to Hck
Tyrosine-protein kinase HCK (Homo sapiens), sequence (P08631 2-526 limits assumed): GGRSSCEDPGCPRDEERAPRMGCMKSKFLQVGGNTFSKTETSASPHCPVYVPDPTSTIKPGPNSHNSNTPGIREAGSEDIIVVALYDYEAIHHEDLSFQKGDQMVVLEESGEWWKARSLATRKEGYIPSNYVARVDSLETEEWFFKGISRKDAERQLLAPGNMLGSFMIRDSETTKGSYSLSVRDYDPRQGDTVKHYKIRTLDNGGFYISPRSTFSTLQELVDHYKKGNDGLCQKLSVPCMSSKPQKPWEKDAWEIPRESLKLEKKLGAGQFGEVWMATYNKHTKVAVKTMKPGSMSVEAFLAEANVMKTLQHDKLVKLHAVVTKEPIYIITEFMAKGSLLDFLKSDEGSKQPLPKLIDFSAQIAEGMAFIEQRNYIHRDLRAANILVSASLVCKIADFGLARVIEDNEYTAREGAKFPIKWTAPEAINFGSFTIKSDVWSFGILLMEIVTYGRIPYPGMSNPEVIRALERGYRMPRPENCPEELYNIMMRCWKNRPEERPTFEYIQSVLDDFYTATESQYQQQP

[18] = molecular target: T5, C-X-C chemokine receptor type 2 (Homo sapiens) (UniProt P25025); test: Binding affinity to CXCR2
T5 sequence (whole entry): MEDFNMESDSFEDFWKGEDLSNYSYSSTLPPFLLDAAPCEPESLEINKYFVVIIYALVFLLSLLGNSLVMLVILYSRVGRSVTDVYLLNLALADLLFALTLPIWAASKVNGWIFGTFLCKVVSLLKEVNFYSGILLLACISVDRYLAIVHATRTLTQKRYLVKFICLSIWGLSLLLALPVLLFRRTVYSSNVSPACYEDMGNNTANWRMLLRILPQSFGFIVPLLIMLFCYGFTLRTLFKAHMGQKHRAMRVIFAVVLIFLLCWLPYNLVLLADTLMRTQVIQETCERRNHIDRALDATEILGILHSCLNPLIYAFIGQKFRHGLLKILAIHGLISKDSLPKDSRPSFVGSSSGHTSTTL

Activity [1]	Activity [2]	Activity [3]	Activity [4]	Activity [6]	Activity [8]	Activity [10]	Activity [11]	Activity [12]	Activity [13]	Activity [14]	Activity [15]	Activity [16]	Activity [17]	Activity [18]	SMILES	Activity (Neutrophil [5])	Activity (Neutrophil [7])	Activity (Neutrophil [9])
inactive	inactive	inactive	inactive	inactive	inactive	inactive	inactive	inactive	inactive	inactive	inactive	inactive	inactive	inactive	CCOC(=O)c1cnn(CC(O)c2ccccc2)c1NC(=O)Nc1ccccc1 (centres undefined)	97%	90%	inactive
inactive	inactive	inactive	inactive	inactive	inactive	inactive	inactive	inactive	inactive	inactive	inactive	inactive	inactive	inactive	CCOC(=O)c1cnn(CC(O)c2ccccc2)c1NC(=O)NCc1ccccc1 (centres undefined)	69%	90%	inactive
inactive	inactive	inactive	inactive	inactive	inactive	inactive	inactive	inactive	inactive	inactive	inactive	inactive	inactive	inactive	CCOC(=O)c1cnn(CC(O)c2ccccc2)c1NC(=O)NC(C)C (centres undefined)	97%	90%	inactive
